Test results published in ChEMBL document CHEMBL1142703, “Novel ligands for the chemokine receptor-3 (CCR3): a receptor-modeling study based on 5D-QSAR” (J Med Chem, 2005).

target: T1, C-C chemokine receptor type 3 (Homo sapiens, UniProt P51677); assay: Inhibition of [125I]eotaxin-1 binding to human chemokine receptor (hCCR3-C1)
T1 sequence (P51677 whole entry): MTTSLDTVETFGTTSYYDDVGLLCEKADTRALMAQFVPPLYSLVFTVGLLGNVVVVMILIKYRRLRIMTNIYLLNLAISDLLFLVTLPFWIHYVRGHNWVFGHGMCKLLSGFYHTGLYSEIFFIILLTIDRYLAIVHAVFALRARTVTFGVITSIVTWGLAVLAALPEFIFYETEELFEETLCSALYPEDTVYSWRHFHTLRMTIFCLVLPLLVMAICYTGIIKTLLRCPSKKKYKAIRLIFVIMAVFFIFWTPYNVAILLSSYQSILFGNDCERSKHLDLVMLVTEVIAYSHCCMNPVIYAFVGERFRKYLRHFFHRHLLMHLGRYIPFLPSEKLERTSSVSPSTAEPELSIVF
Procedure, shortened: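 K562 leukemia myelogenic blast cells transfected with human CCR3 (hCCR3-C1). Binding of the radioligand 125I-eotaxin-1 was measured in a scintillation proximity format. Controls: specific binding with no displacer added, and nonspecific binding with unlabeled eotaxin or test compound added. Bound radioactivity was counted by scintillation. Ki was obtained by iterative fitting of the data to a law-of-mass-action model.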

Structure (SMILES)	Ki [nM]
COc1ccc(NC(=O)NCC(c2ccccc2)N2CCN(C3CCCCC3)CC2)cc1 (stereo not given)	9830
Cc1cc(C)cc(NC(=O)NCC(CC(C)C)N2CCN(c3ccc(Cl)c(Cl)c3)CC2)c1 (stereo not given)	313
Cc1ccc(NC(=O)NCC(c2ccccc2)N2CCN(c3ccccc3)CC2)cc1 (stereo not given)	8020
CC(C)(C)c1ccc(C(CNC(=O)Cc2ccc(C(F)(F)F)cc2)N2CCN(C3CCCCC3)CC2)cc1 (stereo not given)	10300
CN1CCN(C(CNC(=O)Nc2ccc(F)cc2)c2ccc(N(C)C)cc2)CC1 (stereo not given)	7750
CC(C)(C)c1ccc(C(CNC(=O)Cc2ccccc2)N2CCN(c3ccccc3)CC2)cc1 (stereo not given)	11200
O=C(NCC(c1ccccc1)N1CCN(C2CCCCC2)CC1)Nc1ccc(C(F)(F)F)cc1 (stereo not given)	1460
O=C(NCC(c1ccc(C(F)(F)F)cc1)N1CCN(C2CCCCC2)CC1)Nc1ccc(C(F)(F)F)cc1 (stereo not given)	1310
COc1ccc(C(CNC(=O)Nc2ccc(C)cc2)N2CCN(C3CCCCC3)CC2)cc1 (stereo not given)	2250
CC(C)(C)c1ccc(C(CNC(=O)Nc2ccc(F)cc2)N2CCN(C3CCCCC3)CC2)cc1 (stereo not given)	1120
COc1ccc(C(CNCCc2ccc(F)cc2)N2CCN(C)CC2)cc1 (stereo not given)	11700
CN(C)c1ccc(C(CNC(=O)Nc2cc(Cl)cc(Cl)c2)N2CCN(C3CCCCC3)CC2)cc1 (stereo not given)	987
COc1ccc(NC(=O)NCC(c2ccc(C(C)(C)C)cc2)N2CCN(C3CCCCC3)CC2)cc1 (stereo not given)	1980
COc1ccc(CCNCC(c2ccc(C(F)(F)F)cc2)N2CCN(c3ccccc3)CC2)cc1 (stereo not given)	393
CC(C)CC(CNC(=O)Nc1cc(Cl)cc(Cl)c1)N1CCN(C2CCCCC2)CC1 (stereo not given)	296
Fc1ccc(CCNCC(c2ccc(C(F)(F)F)cc2)N2CCN(C3CCCCC3)CC2)cc1 (stereo not given)	895
COc1ccc(C(CNCCc2ccc(C(C)(C)C)cc2)N2CCN(C3CCCCC3)CC2)cc1 (stereo not given)	629
COc1ccc(NC(=O)NCC(c2ccc(C(F)(F)F)cc2)N2CCN(c3ccccc3)CC2)cc1 (stereo not given)	14800
COc1ccccc1C(CNC(=O)Nc1cc(Cl)cc(Cl)c1)N1CCN(C2CCCCC2)CC1 (stereo not given)	897
CC(C)(C)c1ccc(C(CNC(=O)Nc2ccccc2)N2CCN(C3CCCCC3)CC2)cc1 (stereo not given)	1130
CC(C)(C)c1ccc(NC(=O)NCC(c2ccc(C(C)(C)C)cc2)N2CCN(C3CCCCC3)CC2)cc1 (stereo not given)	2050
COc1ccc(C(CNC(=O)Nc2cc(Cl)cc(Cl)c2)N2CCN(C3CCCCC3)CC2)cc1 (stereo not given)	830
Cc1ccc(NC(=O)NCC(c2ccc(-c3ccccc3)cc2)N2CCN(C3CCCCC3)CC2)cc1 (stereo not given)	316

Structure (SMILES)	Ki [nM]
COc1ccc(NC(=O)NCC(c2ccccc2OC)N2CCN(C3CCCCC3)CC2)cc1 (stereo not given)	10500
CC(C)(C)c1ccc(CCNCC(c2ccc(C(F)(F)F)cc2)N2CCN(C3CCCCC3)CC2)cc1 (stereo not given)	832
Fc1ccc(CCNCC(c2ccc(C(F)(F)F)cc2)N2CCN(c3ccccc3)CC2)cc1 (stereo not given)	1200
Cc1ccc(NC(=O)NCC(c2ccccc2)N2CCN(C3CCCCC3)CC2)cc1 (stereo not given)	5390
Cc1ccc(NC(=O)NCC(CC(C)C)N2CCN(c3ccc(Cl)c(Cl)c3)CC2)cc1 (stereo not given)	179
O=C(NCC(c1ccccc1)N1CCN(C2CCCCC2)CC1)Nc1ccc(F)cc1 (stereo not given)	6360
Cc1cc(C)cc(NC(=O)NCC(c2ccc(-c3ccccc3)cc2)N2CCN(C3CCCCC3)CC2)c1 (stereo not given)	326
O=C(NCC(c1ccccc1)N1CCN(c2ccccc2)CC1)Nc1ccc(F)cc1 (stereo not given)	5550
FC(F)(F)c1ccc(CCNCC(c2ccccc2)N2CCN(C3CCCCC3)CC2)cc1 (stereo not given)	1310
O=C(NCC(c1ccc(C(F)(F)F)cc1)N1CCN(C2CCCCC2)CC1)Nc1ccc(F)cc1 (stereo not given)	1110
COc1ccccc1C(CNC(=O)Nc1ccc(F)cc1)N1CCN(C2CCCCC2)CC1 (stereo not given)	5380
CC(C)(C)c1ccc(CCNCC(c2ccc(C(C)(C)C)cc2)N2CCN(C3CCCCC3)CC2)cc1 (stereo not given)	349
Cc1ccc(CCNCC(c2ccccc2)N2CCN(C)CC2)cc1 (stereo not given)	11600
O=C(NCC(c1ccc(C(F)(F)F)cc1)N1CCN(C2CCCCC2)CC1)Nc1cc(Cl)cc(Cl)c1 (stereo not given)	932
CC(C)(C)c1ccc(C(CNC(=O)Nc2ccc(C(F)(F)F)cc2)N2CCN(C3CCCCC3)CC2)cc1 (stereo not given)	972
COc1ccc(C(CNCCc2cc(C)cc(C)c2)N2CCN(C3CCCCC3)CC2)cc1 (stereo not given)	50
FC(F)(F)c1ccc(C(CNCCc2ccccc2)N2CCN(C3CCCCC3)CC2)cc1 (stereo not given)	484
COc1ccccc1CCNCC(c1ccc(C(C)(C)C)cc1)N1CCN(C2CCCCC2)CC1 (stereo not given)	216
CC(C)(C)c1ccc(C(CNCCc2cc(Cl)cc(Cl)c2)N2CCN(C3CCCCC3)CC2)cc1 (stereo not given)	224
COc1ccc(C(CNC(=O)Nc2ccc(C(C)(C)C)cc2)N2CCN(C3CCCCC3)CC2)cc1 (stereo not given)	910
COc1ccc(C(CNC(=O)Nc2ccc(C(F)(F)F)cc2)N2CCN(C3CCCCC3)CC2)cc1 (stereo not given)	1530
Cc1cc(C)cc(CCNCC(c2ccc(-c3ccccc3)cc2)N2CCN(C3CCCCC3)CC2)c1 (stereo not given)	517
Cc1ccc(NC(=O)NCC(c2ccc(C(F)(F)F)cc2)N2CCN(C3CCCCC3)CC2)cc1 (stereo not given)	1070

Structure (SMILES)	Ki [nM]
COc1ccccc1CCNCC(c1ccccc1OC)N1CCN(c2ccccc2)CC1 (stereo not given)	1580
Cc1ccc(NC(=O)NCC(c2ccc(C(F)(F)F)cc2)N2CCN(C)CC2)cc1 (stereo not given)	10700
COc1ccccc1NC(=O)NCC(c1ccc(C(F)(F)F)cc1)N1CCN(C2CCCCC2)CC1 (stereo not given)	3650
CC(C)CC(CNC(=O)Nc1ccc(Cl)cc1)N1CCN(C2CCCCC2)CC1 (stereo not given)	429
COc1ccccc1C(CNCCc1cc(Cl)cc(Cl)c1)N1CCN(C2CCCCC2)CC1 (stereo not given)	344
COc1ccc(C(CNCCc2ccc(C)cc2)N2CCN(c3ccccc3)CC2)cc1 (stereo not given)	597
COc1ccc(C(CNCCc2ccccc2)N2CCN(C3CCCCC3)CC2)cc1 (stereo not given)	1040
CN(C)c1ccc(C(CNCCc2ccc(C(F)(F)F)cc2)N2CCN(c3ccccc3)CC2)cc1 (stereo not given)	1670
CN(C)c1ccc(C(CNC(=O)Cc2ccc(C(F)(F)F)cc2)N2CCN(c3ccccc3)CC2)cc1 (stereo not given)	34900
COc1ccccc1C(CNC(=O)Nc1ccc(C)cc1)N1CCN(c2ccccc2)CC1 (stereo not given)	3540
CN(C)c1ccc(CCNCC(c2ccc(C(C)(C)C)cc2)N2CCN(C3CCCCC3)CC2)cc1 (stereo not given)	312
COc1ccccc1NC(=O)NCC(c1ccc(C(F)(F)F)cc1)N1CCN(C)CC1 (stereo not given)	3350
CN1CCN(C(CNCCc2ccc(C(F)(F)F)cc2)c2ccccc2)CC1 (stereo not given)	8970
CN1CCN(C(CNC(=O)Nc2cc(Cl)cc(Cl)c2)c2ccc(N(C)C)cc2)CC1 (stereo not given)	3810
CC(C)(C)c1ccc(C(CNCCc2ccc(C(F)(F)F)cc2)N2CCN(C3CCCCC3)CC2)cc1 (stereo not given)	231
COc1ccc(CCNCC(c2ccc(C(C)(C)C)cc2)N2CCN(C3CCCCC3)CC2)cc1 (stereo not given)	346
COc1ccccc1CC(=O)NCC(c1ccccc1OC)N1CCN(c2ccccc2)CC1 (stereo not given)	6000
COc1ccc(C(CNC(=O)Nc2ccc(F)cc2)N2CCN(C3CCCCC3)CC2)cc1 (stereo not given)	1030
COc1ccc(C(CNCCc2ccc(C)cc2)N2CCN(C3CCCCC3)CC2)cc1 (stereo not given)	914
CC(C)(C)c1ccc(C(CNCCc2ccccc2)N2CCN(C3CCCCC3)CC2)cc1 (stereo not given)	350
Cc1ccc(CCNCC(c2ccc(N(C)C)cc2)N2CCN(c3ccccc3)CC2)cc1 (stereo not given)	435
Cc1ccc(CCNCC(c2ccc(C(F)(F)F)cc2)N2CCN(C3CCCCC3)CC2)cc1 (stereo not given)	545
COc1ccccc1CCNCC(c1ccc(C(C)(C)C)cc1)N1CCN(c2ccccc2)CC1 (stereo not given)	488

Structure (SMILES)	Ki [nM]
COc1ccc(CCNCC(c2ccc(C(F)(F)F)cc2)N2CCN(C3CCCCC3)CC2)cc1 (stereo not given)	477
COc1ccc(CCNCC(c2ccc(C(C)(C)C)cc2)N2CCN(c3ccccc3)CC2)cc1 (stereo not given)	768
COc1ccc(NC(=O)NCC(c2ccc(C(F)(F)F)cc2)N2CCN(C3CCCCC3)CC2)cc1 (stereo not given)	1710
CN(C)c1ccc(CCNCC(c2ccc(C(F)(F)F)cc2)N2CCN(C3CCCCC3)CC2)cc1 (stereo not given)	1080
O=C(NCC(c1ccccc1)N1CCN(C2CCCCC2)CC1)Nc1cc(Cl)cc(Cl)c1 (stereo not given)	1250
CN(C)c1ccc(NC(=O)NCC(c2ccc(C(C)(C)C)cc2)N2CCN(C3CCCCC3)CC2)cc1 (stereo not given)	1720
CN(C)c1ccc(CCNCC(c2ccccc2)N2CCN(c3ccccc3)CC2)cc1 (stereo not given)	1770
COc1ccc(C(CNCCc2ccc(C(F)(F)F)cc2)N2CCN(C3CCCCC3)CC2)cc1 (stereo not given)	929
O=C(NCC(c1ccc(C(F)(F)F)cc1)N1CCN(C2CCCCC2)CC1)Nc1ccccc1 (stereo not given)	479
COc1ccc(C(CNC(=O)Cc2ccccc2)N2CCN(c3ccccc3)CC2)cc1 (stereo not given)	40200
O=C(Cc1cc(Cl)cc(Cl)c1)NCC(c1ccccc1)N1CCN(C2CCCCC2)CC1 (stereo not given)	62500
CN1CCN(C(CNCCc2ccccc2)c2ccccc2)CC1 (stereo not given)	21800
Clc1cc(Cl)cc(CCNCC(c2ccccc2)N2CCN(C3CCCCC3)CC2)c1 (stereo not given)	80
COc1ccc(C(CNCCc2cc(Cl)cc(Cl)c2)N2CCN(C3CCCCC3)CC2)cc1 (stereo not given)	62
CN1CCN(C(CNCCc2ccccc2)c2ccc(C(F)(F)F)cc2)CC1 (stereo not given)	4730
COc1ccccc1CCNCC(c1ccc(C(F)(F)F)cc1)N1CCN(C2CCCCC2)CC1 (stereo not given)	118
FC(F)(F)c1ccc(CCNCC(c2ccc(C(F)(F)F)cc2)N2CCN(C3CCCCC3)CC2)cc1 (stereo not given)	782
CN1CCN(C(CNC(=O)Nc2cc(Cl)cc(Cl)c2)c2ccc(C(F)(F)F)cc2)CC1 (stereo not given)	5180
COc1ccccc1CC(=O)NCC(c1ccc(C(C)(C)C)cc1)N1CCN(c2ccccc2)CC1 (stereo not given)	8850
Cc1ccc(CC(=O)NCC(c2ccccc2)N2CCN(c3ccccc3)CC2)cc1 (stereo not given)	26900
CN(C)c1ccc(CCNCC(c2ccc(C(F)(F)F)cc2)N2CCN(c3ccccc3)CC2)cc1 (stereo not given)	605
